Converted amounts (≈) assume the structure as drawn.
Key:
[1] = Activity of Beta-lactamase FOX-1
Method in brief: (§1)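 Enzyme source: AmpC genes cloned without native promoter under lacZ control, expressed in E. coli TOP10, purified (FOX-1 by two Q-Sepharose steps, bis-Tris pH 6.8 then Tris-HCl pH 9). Hydrolysis monitored spectrophotometrically at 30°C in 100 mM sodium phosphate pH 7.0 with cephaloridine, ertapenem, imipenem or meropenem. kcat from initial rates at saturating substrate ([S] = 100 × Km).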

[2] = Activity of Beta-lactamase DHA-1; method in brief: as §1
[3] = Activity of Beta-lactamase ACT-1; method in brief: as §1
[4] = Ratio of Kcat to Km for Beta-lactamase FOX-1
Method in brief: (§2)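 Purified TOP10-expressed AmpC enzymes, assayed spectrophotometrically at 30°C, 100 mM sodium phosphate pH 7.0. Cephaloridine Km and kcat from initial rates via Eadie-Hofstee linearization. For imipenem, Ki replaced Km, measured against cephaloridine as reporter substrate. kcat from initial rates at saturating substrate ([S] = 100 × Km) using undiluted enzyme extract. Efficiency taken as kcat/Km.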

[5] = Ratio of Kcat to Km for Beta-lactamase ACC-1; method in brief: as §2
[6] = Ratio of Kcat to Km for Beta-lactamase AmpC-B2; method in brief: as §2
[7] = Ratio of Kcat to Km for Beta-lactamase DHA-1; method in brief: as §2
[8] = Ratio of Kcat to Km for Beta-lactamase CMY-2; method in brief: as §2
[9] = Ratio of Kcat to Km for Beta-lactamase ACT-1; method in brief: as §2
[10] = Activity of Beta-lactamase ACC-1
Method in brief: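 ACC-1 cloned without its native promoter behind the lacZ promoter, expressed in E. coli TOP10 and purified. Ki, Km and kcat measured by UV spectrophotometry at 30°C in 100 mM sodium phosphate pH 7.0. Cephaloridine Km/kcat from initial rates by Eadie-Hofstee analysis. Imipenem Ki measured against cephaloridine reporter substrate; kcat from initial rates at [S] = 100 × Km.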

[11] = Activity of Beta-lactamase AmpC-B2; method in brief: as §1
[12] = Activity of Beta-lactamase CMY-2; method in brief: as §1
[13] = system: Escherichia coli; assay: Antimicrobial activity against Escherichia coli TOP10 transformed with Escherichia coli ECB2 plasmid carrying CMY-2 by agar dilution method; format: functional
Method in brief: (§3)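 Agar dilution MICs on Mueller-Hinton agar, 10^4 CFU per spot, read by CLSI guidelines. Strains are wild-type E. coli TOP10, with or without a cloned ampC gene (native promoter removed, lacZ promoter-driven). Antibiotics tested: cefoxitin, cefuroxime, cefotaxime, ceftazidime, cefepime, imipenem, ertapenem, meropenem.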

[14] = system: Escherichia coli; assay: Antimicrobial activity against OmpC/OmpF porin deficient Escherichia coli HB4 by agar dilution method; format: functional
Method in brief: (§4)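 Agar dilution on Mueller-Hinton agar, inoculum 10^4 CFU per spot, interpreted per CLSI. Host is E. coli HB4, which lacks OmpC and OmpF, with or without a cloned ampC gene under the lacZ promoter. Panel: cefoxitin, cefuroxime, cefotaxime, ceftazidime, cefepime, imipenem, ertapenem, meropenem.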

[15] = system: Escherichia coli; assay: Antimicrobial activity against OmpC/OmpF porin deficient Escherichia coli HB4 transformed with Escherichia coli EC-6 plasmid carrying AmpC-B2 by agar dilution method; format: functional; method in brief: as §4
[16] = system: Escherichia coli; assay: Antimicrobial activity against OmpC/OmpF porin deficient Escherichia coli HB4 transformed with Escherichia coli ECB-1 plasmid carrying ACC-1 by agar dilution method; format: functional; method in brief: as §4
[17] = system: Escherichia coli; assay: Antimicrobial activity against OmpC/OmpF porin deficient Escherichia coli HB4 transformed with Escherichia coli pGLK-1 plasmid carrying FOX-1 by agar dilution method; format: functional; method in brief: as §4
[18] = system: Escherichia coli; assay: Antimicrobial activity against OmpC/OmpF porin deficient Escherichia coli HB4 transformed with Escherichia coli DH10B plasmid carrying DHA-1 by agar dilution method; format: functional; method in brief: as §4
[19] = system: Escherichia coli; assay: Antimicrobial activity against OmpC/OmpF porin deficient Escherichia coli HB4 transformed with Enterobacter asburiae CIP 105006 plasmid carrying ACT-1 by agar dilution method; format: functional; method in brief: as §4
[20] = system: Escherichia coli; assay: Antimicrobial activity against Escherichia coli TOP10 transformed with Escherichia coli EC-6 plasmid carrying AmpC-B2 by agar dilution method; format: functional; method in brief: as §3
[21] = system: Escherichia coli; assay: Antimicrobial activity against Escherichia coli TOP10 transformed with Escherichia coli ECB-1 plasmid carrying ACC-1 by agar dilution method; format: functional; method in brief: as §3
[22] = system: Escherichia coli; assay: Antimicrobial activity against Escherichia coli TOP10 transformed with Escherichia coli DH10B plasmid carrying DHA-1 by agar dilution method; format: functional; method in brief: as §3
[23] = system: Escherichia coli; assay: Antimicrobial activity against Escherichia coli TOP10 transformed with Enterobacter asburiae CIP 105006 plasmid carrying ACT-1 by agar dilution method; format: functional; method in brief: as §3
[24] = system: Escherichia coli; assay: Antimicrobial activity against Escherichia coli TOP10 by agar dilution method
[25] = system: Escherichia coli; assay: Antimicrobial activity against OmpC/OmpF porin deficient Escherichia coli HB4 transformed with Escherichia coli ECB2 plasmid carrying CMY-2 by agar dilution method; format: functional; method in brief: as §4
[26] = system: Escherichia coli; assay: Antimicrobial activity against Escherichia coli TOP10 transformed with Escherichia coli pGLK-1 plasmid carrying FOX-1 by agar dilution method; format: functional; method in brief: as §3

Compound	MIC [13] [µg/mL]	MIC [14] [µg/mL]	MIC [15] [µg/mL]	MIC [16] [µg/mL]	MIC [17] [µg/mL]	MIC [18] [µg/mL]	MIC [19] [µg/mL]	MIC [20] [µg/mL]	MIC [21] [µg/mL]	MIC [22] [µg/mL]	MIC [23] [µg/mL]	MIC [24] [µg/mL]	MIC [25] [µg/mL]	MIC [26] [µg/mL]	further results
O=C(Cc1cccs1)N[C@@H]1C(=O)N2C(C(=O)[O-])=C(C[n+]3ccccc3)CS[C@H]12															Km [1]: 630 µM; kcat [1]: 228 s⁻¹; Km [2]: 330 µM; kcat [2]: 196 s⁻¹; Km [3]: 420 µM; kcat [3]: 481 s⁻¹; kcat/Km [4]: 360000 M⁻¹ s⁻¹; kcat/Km [5]: 330000 M⁻¹ s⁻¹; kcat/Km [6]: 250000 M⁻¹ s⁻¹; kcat/Km [7]: 595000 M⁻¹ s⁻¹; kcat/Km [8]: 3.3e+06 M⁻¹ s⁻¹; kcat/Km [9]: 1.14e+06 M⁻¹ s⁻¹; Km [10]: 420 µM; kcat [10]: 140 s⁻¹; Km [11]: 950 µM; kcat [11]: 240 s⁻¹; Km [12]: 125 µM; kcat [12]: 412 s⁻¹
CO/N=C(\C(=O)N[C@@H]1C(=O)N2C(C(=O)[O-])=C(C[N+]3(C)CCCC3)CS[C@H]12)c1csc(N)n1 [CEFEPIME]	1 (≈ 2.08 µM)	1 (≈ 2.08 µM)	1 (≈ 2.08 µM)	4 (≈ 8.32 µM)	8 (≈ 16.6 µM)	2 (≈ 4.16 µM)	4 (≈ 8.32 µM)	0.06 (≈ 0.125 µM)	0.125 (≈ 0.26 µM)	0.064 (≈ 0.133 µM)	0.25 (≈ 0.52 µM)	0.06 (≈ 0.125 µM)			
CO/N=C(\C(=O)N[C@@H]1C(=O)N2C(C(=O)O)=C(COC(C)=O)CS[C@H]12)c1csc(N)n1 [CEFOTAXIME]	128 (≈ 281 µM)	4 (≈ 8.78 µM)	4 (≈ 8.78 µM)	4 (≈ 8.78 µM)	32 (≈ 70.3 µM)	128 (≈ 281 µM)	64 (≈ 141 µM)	0.5 (≈ 1.1 µM)	1 (≈ 2.2 µM)	8 (≈ 17.6 µM)	64 (≈ 141 µM)	0.06 (≈ 0.132 µM)	256 (≈ 562 µM)	16 (≈ 35.1 µM)	
CO[C@@]1(NC(=O)Cc2cccs2)C(=O)N2C(C(=O)O)=C(COC(N)=O)CS[C@@H]21 [CEFOXITIN]	128 (≈ 299 µM)	256 (≈ 599 µM)	512 (≈ 1200 µM)	256 (≈ 599 µM)	> 512	> 512	> 512	128 (≈ 299 µM)	2 (≈ 4.68 µM)	32 (≈ 74.9 µM)	512 (≈ 1200 µM)	2 (≈ 4.68 µM)	> 512	512 (≈ 1200 µM)	
CC(C)(O/N=C(\C(=O)N[C@@H]1C(=O)N2C(C(=O)[O-])=C(C[n+]3ccccc3)CS[C@H]12)c1csc(N)n1)C(=O)O [CEFTAZIDIME]	256 (≈ 468 µM)	4 (≈ 7.32 µM)	8 (≈ 14.6 µM)	16 (≈ 29.3 µM)	512 (≈ 937 µM)	256 (≈ 468 µM)	> 512	1 (≈ 1.83 µM)	8 (≈ 14.6 µM)	64 (≈ 117 µM)	128 (≈ 234 µM)	0.06 (≈ 0.11 µM)	> 512	64 (≈ 117 µM)	
CO/N=C(\C(=O)N[C@@H]1C(=O)N2C(C(=O)O)=C(COC(N)=O)CS[C@H]12)c1ccco1 [CEFUROXIME]	128 (≈ 302 µM)	32 (≈ 75.4 µM)	512 (≈ 1210 µM)	128 (≈ 302 µM)	> 512	> 512	> 512	128 (≈ 302 µM)	1 (≈ 2.36 µM)	128 (≈ 302 µM)	512 (≈ 1210 µM)	1 (≈ 2.36 µM)	> 512	256 (≈ 603 µM)	
C[C@@H](O)[C@H]1C(=O)N2C(C(=O)O)=C(S[C@@H]3CN[C@H](C(=O)Nc4cccc(C(=O)O)c4)C3)[C@H](C)[C@H]12 [ERTAPENEM]	0.064 (≈ 0.135 µM)	1 (≈ 2.1 µM)	2 (≈ 4.21 µM)	2 (≈ 4.21 µM)	4 (≈ 8.41 µM)	16 (≈ 33.6 µM)	256 (≈ 538 µM)	0.064 (≈ 0.135 µM)	0.006 (≈ 0.0126 µM)	0.012 (≈ 0.0252 µM)	0.016 (≈ 0.0336 µM)	0.006 (≈ 0.0126 µM)	256 (≈ 538 µM)	0.032 (≈ 0.0673 µM)	
C[C@@H](O)[C@H]1C(=O)N2C(C(=O)O)=C(SCCNC=N)C[C@H]12 [IMIPENEM ANHYDROUS]	0.5 (≈ 1.67 µM)		0.5 (≈ 1.67 µM)	0.5 (≈ 1.67 µM)	0.5 (≈ 1.67 µM)	2 (≈ 6.68 µM)	16 (≈ 53.4 µM)	0.125 (≈ 0.418 µM)					32 (≈ 107 µM)	0.25 (≈ 0.835 µM)	Km [1]: 35 µM; kcat [1]: 0.01 s⁻¹; kcat [2]: < 0.001 s⁻¹; Km [3]: 3 µM; kcat [3]: 0.02 s⁻¹; kcat/Km [4]: 300 M⁻¹ s⁻¹; kcat/Km [6]: 2000 M⁻¹ s⁻¹; kcat/Km [8]: 40000 M⁻¹ s⁻¹; kcat/Km [9]: 7000 M⁻¹ s⁻¹; kcat [10]: < 0.001 s⁻¹; Km [11]: 35 µM; kcat [11]: 0.08 s⁻¹; Km [12]: 1 µM; kcat [12]: 0.04 s⁻¹
C[C@@H](O)[C@H]1C(=O)N2C(C(=O)O)=C(S[C@@H]3CN[C@H](C(=O)N(C)C)C3)[C@H](C)[C@H]12 [MEROPENEM]	0.064 (≈ 0.167 µM)	0.032 (≈ 0.0834 µM)	0.032 (≈ 0.0834 µM)	0.5 (≈ 1.3 µM)	0.75 (≈ 1.96 µM)	1 (≈ 2.61 µM)	4 (≈ 10.4 µM)	0.032 (≈ 0.0834 µM)	0.032 (≈ 0.0834 µM)	0.032 (≈ 0.0834 µM)	0.032 (≈ 0.0834 µM)	0.032 (≈ 0.0834 µM)	8 (≈ 20.9 µM)	0.125 (≈ 0.326 µM)	
